Experimental data as given in the RNAGym collection of RNA variant scans (doi:10.1126/science.aae0568).
Fewer inactive variants are shown than the library holds.

B1: tRNA (parent)
chain: GUUCCGUUGGCGUAAUGGUAACGCGUCUCCCUCCUAAGGAGAAGACUGCGGGUUCGAGUCCCGUACGGAACG

Variants of: B1
Experiment: yeast fitness relative to wild type (ratio to wild type); higher = fitter; tRNA-Arg(CCU), competitive growth, 37 C, YPD
How it was run: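 Amplicons of the tRNA-Arg(CCU) gene were sequenced, 100-nucleotide paired-end, from the start population and from each end population of a pooled yeast competition. The competition, in six parallel replicates, lasted 24 hours in YPD at 37°C. Fitness relative to wild type was calculated from changes in genotype frequencies. Genotypes had to have ≥ 100 starting reads, and estimates < 0.5 were set to 0.5.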

Row | Variant | yeast fitness
1 | GUUCCGUUGGCGUAAUGGUACCGCGUCUCCCUCCUAAGGAGAACACUGCGGGUUCGGGUCCCGUACGCAACG [A21C G44C A57G G68C] | 0.66
2 | GUUCCGUUGGCGUAAUGGUACCGCGUCUCCCUCCUAAGGAGAAGACUGCGGCUUCGAGUCCCGUACCGAACG [A21C G52C G67C] | ≤ 0.5
3 | GUUCCGUUGGCGUAAUGGUACCGCGUCUCCCUCCUAAGGAGAAGACUGCGGCUUCGAGUCCCGUACGGAACG [A21C G52C] | 0.511
4 | GUUCCGUUGGCGUAAUGGUACCGCGUCUCCCUCCUAAGGAGAAGACUGCGGAUUCGAGUCCCGUACGGAACG [A21C G52A] | 0.636
5 | GUUCCGUUGGCGUAAUGGUACCGCGUCUCCCUCCUAAGGAGAAGACUGCGGGUUCGAGUCCCGUAGGGAACG [A21C C66G] | 0.609
6 | GUUCCGUUGGCGUAAUGGUACCGCGUCUCCCUCCUAAGGAGAAGACUGCGGGUUCGAGUCCCGUAUGGAACG [A21C C66U] | 0.757
7 | GUUCCGUUGGCGUAAUGGUACCGCGUCUCCCUCCUAAGGAGAAAACCGCGGGUUCGAGUCCCGUACGGAACG [A21C G44A U47C] | 0.51
8 | GUUCCGUUGGCGUAAUGGUACCGCGUCUCCCUCGUAAGGAGAAGAUUGCGGGUUCGAGUCCCGUACGGAACG [A21C C34G C46U] | ≤ 0.5
9 | GUUCCGUUGGCGUAAUGGUACCGCGUCUCCCUCGUAAGGAGAAGAAUGCGGGUUCGAGUCCCGUACGGAACG [A21C C34G C46A] | ≤ 0.5
10 | GUUCCGUUGGCGUAAUGGUACCGCGUCUCCCUCCUAAGGACAAGACUGCGGGUUCGAGUCCCGUACGGAACG [A21C G41C] | 0.695
11 | GUUCCGUUGGCGUAAUGGUACCGCGUCUCCCUCCUAAGGAGAAGACUGCGGGUUCAGGUCCCGUAUGGAACG [A21C G56A A57G C66U] | ≤ 0.5
12 | GUUCCGUUGGCGUAAUGGUACCGCCGCUCCCUCCUAAGGAGAAGACUGCGGGUUCGAGUCCCGUACGGACCG [A21C G25C U26G A70C] | ≤ 0.5
13 | GUUCCGUUGGCGUAAUGGUACCGCGUCUCCCUCCUAAGGAGAAGACUGGGGGUUCGAGUCCCGUACGGAACG [A21C C49G] | 0.732
14 | GUUCCGUUGGCGUAAUGGUACCGCGUCUCCCUCCUAAGGAGAAGACUGUGGGUUCGAGUCCCGUACGGAACG [A21C C49U] | 0.824
15 | GUUCCGUUGGCGUAAUGGUACCGCGUCUCCCUCCUAAGGAGAAGACUGAGGGUUCGAGUCCCGUACGGAACG [A21C C49A] | 0.742
16 | GUUCCGUUGGCGUAAUGGUACCCCGUCUCCCUCCUAAGGAGAAGACUGCGGCUUCGAGUCCCGUCCGGAACG [A21C G23C G52C A65C] | ≤ 0.5
17 | GUUCCGUUGGCGUAAUGGUACCGCGUCUCCCUCCUAAGGAGAACACUGCGGGUUCAAGUCCCCUACGAGACG [A21C G44C G56A G63C G68A A69G] | ≤ 0.5
18 | GUUCCGUUGGCGUAAUGGUACCGCGUCUCCCUCCUAAGGAGAAGAAUGCGGGUUCGAGUCCCGUACGGAACG [A21C C46A] | 0.995
19 | GUUCCGUUGGCGUAAUGGUACCGCGUCUCCCUCCUAAGGAGAAGACUGCGGGUUCGAGUCCCGUACUGAACG [A21C G67U] | 0.656

Row | Variant | yeast fitness
20 | GUUCCGUUGGCGUAAUGGUACCGCGUCUCCCUCCUAAGGAGAAGACUGCGGGUUCGACUUCCGUAGGGAACG [A21C G58C C60U C66G] | ≤ 0.5
21 | GUUCCGUUGGCGUAAUGGUACCGCGUCUCCCUCGUAAGGAGAUGACUGCGGGUUCGAGUCCCGUACGGAACG [A21C C34G A43U] | ≤ 0.5
22 | GUUCCGUUGGCGUAAUGGUACCGCGUCUCCCUCCUAAGGAGAAGACUCCGGGUUCCAGUCCCGUACGGAACG [A21C G48C G56C] | ≤ 0.5
23 | GUUCCGUUGGCGUAAUGGUACCGCGUCUCCCUCGUAAGGAGAAGACUGCGGGUUCGAGUCCCGUACGGAACG [A21C C34G] | 0.577
24 | GUUCCGUUGGCGUAAUGGUACCGCGUCUCCCUCUCAAGGAGAAGACUGCGGGUUCGAGUCCCGUACGGAACG [A21C C34U U35C] | ≤ 0.5
25 | GUUCCGUUGGCGUAAUGGUACCGCGUCUCCCUCCUAAGAAGAAGACUGCGGCUUCGAGUCCUGUACGGAACG [A21C G39A G52C C62U] | ≤ 0.5
26 | GUUCCGUUGGCGUAAUGGUACCGCGUCUCCCUCCUAAGGAGAAGACUGUGGGUUCGAGUCCCGUACGGUACG [A21C C49U A69U] | 0.61
27 | GUUCCGUUGGCGUAAUGGUACCGCGUCUCCCUCCUAAGGAGAAGACUGCGGGUUCGAGUACCGUACGGGACG [A21C C60A A69G] | ≤ 0.5
28 | GUUCCGUUGGCGUAAUGGUACCGCGUCUCCCUCCUAACGAGAAGACUGCGGGUUCGAGUCCCCUACGGAUCG [A21C G38C G63C A70U] | ≤ 0.5
29 | GUUCCGUUGGCGUAAUGGUACCGCGUCUCCCUCCUAAGGAGAAGACUGCGGGUUCGAGUCGCGUACGAAACG [A21C C61G G68A] | ≤ 0.5
30 | GUUCCGUUGGCGUAAUGGUACCGCGUCUCCCUGCUAUGGAGAAGACUGCGGGUUCGAGUCCCGGACGGAACG [A21C C33G A37U U64G] | 0.617
31 | GUUCCGUUGGCGUAAUGGUACCGCGUCUCCCUCCUAAGGAGAAGACUGCGGGUUCGAGUCCCGUACGCAACG [A21C G68C] | 0.67
32 | GUUCCGUUGGCGUAAUGGUACCGCGUCUCCCUUCUAAGGAGAAGACUGCGGGUUCGAGUCACGUACGGAACG [A21C C33U C61A] | 0.593
33 | GUUCCGUUGGCGUAAUGGUACCACGUCUCCCUCCUAAGGAGAAGACUGAGGGUUCGAGUCCCGUACGGAACG [A21C G23A C49A] | ≤ 0.5
34 | GUUCCGUUGGCGUAAUGGUACCGCCGCUCCCUCCUAAGGAGAAGACUGCGGGUUCGAGGCCCGUCCGGAACG [A21C G25C U26G U59G A65C] | ≤ 0.5
35 | GUUCCGUUGGCGUAAUGGUACCAUGUCUCCUUCCUAAGGAGAAGACUGUGGGUUCGAGUCCCGUACAGAACG [A21C G23A C24U C31U C49U G67A] | ≤ 0.5
36 | GUUCCGUUGGCGUAAUGGUACCAUGUCUCCUUCCUAAGGAGAAGACUGUGGGUUCGAGUCCCGUACGGAACG [A21C G23A C24U C31U C49U] | ≤ 0.5
37 | GUUCCGUUGGCGUAAUGGUACCGCGUCUCCCUCCUAAGGAGAAGACUGCGAGUUCGAGUCCCGUACGGAACG [A21C G51A] | 0.658
38 | GUUCCGUUGGCGUAAUGGUACCGCGUCUCCCUCCUAAGGAGAAGACUGCGCGUUCGAGUCCCGUACGGAACG [A21C G51C] | 0.528
